Test results reported in ChEMBL document CHEMBL2331277, “Design, synthesis and pharmacological evaluation of omeprazole-like agents with anti-inflammatory activity” (2013).

Columns and labels:
Rattus norvegicus [1] = assay: Antiulcerogenic activity in pylorus ligation-induced gastric ulcer Sprague-Dawley rat model assessed as stomach H+/K+-ATPase activity measuring Pi release per hour per mg protein at 7.2 mg/kg, po for 3 days (Rvb =11.44 +/-1.5 umol ); assay type: functional
Rattus norvegicus [2] = assay: Antiulcerogenic activity in pylorus ligation-induced gastric ulcer Sprague-Dawley rat model assessed as pH of gastric juice at 7.2 mg/kg, po for 3 days (Rvb =2.60 +/-0.55 ); assay type: functional
Mus musculus [3] = assay: Antiulcerogenic activity in ethanol-induced gastric ulcer Swiss albino mouse model assessed as inhibition of ulceration at 7.2 mg/kg administered intragastrically for 3 days relative to control; assay type: functional; conditions: Stomach, po, 72 h, route intragastric
How it was run: (§1)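 Mice, n = 6 per group, given 3.6 or 7.2 mg/kg, omeprazole 3.6 mg/kg, or vehicle (0.25% w/v carboxymethyl cellulose) for 3 days. After a 24 h fast, 90% ethanol (10 ml/kg) was given intragastrically. Animals were killed 1 h later. Stomachs were opened along the greater curvature and lesion lengths measured under a microscope.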

Rattus norvegicus [4] = assay: Antiinflammatory activity against carrageenan-induced paw edema in Sprague-Dawley rat assessed as paw volume at 30 mg/kg, po measured 120 mins post challenge by plethysmometer (reference value: 1.13 +/- 0.04 ml); assay type: functional
Rattus norvegicus [5] = assay: Antiulcerogenic activity in pylorus ligation-induced gastric ulcer Sprague-Dawley rat model assessed as stomach H+/K+-ATPase activity measuring Pi release per hour per mg protein at 3.6 mg/kg, po for 3 days (Rvb =11.44 +/-1.5 umol ); assay type: functional
Mus musculus [6] = assay: Antiulcerogenic activity in ethanol-induced gastric ulcer Swiss albino mouse model assessed as lesion length at 3.6 mg/kg administered intragastrically for 3 days; assay type: functional, Stomach; conditions: route intragastric; how it was run: as §1
Rattus norvegicus [7] = assay: Antiulcerogenic activity in pylorus ligation-induced gastric ulcer Sprague-Dawley rat model assessed as volume of gastric juice at 7.2 mg/kg, po for 3 days (Rvb =5.96 +/-0.80 ml ); assay type: functional
Mus musculus [8] = assay: Antiulcerogenic activity in ethanol-induced gastric ulcer Swiss albino mouse model assessed as lesion length at 7.2 mg/kg administered intragastrically for 3 days; assay type: functional, Stomach; conditions: route intragastric; how it was run: as §1
Rattus norvegicus [9] = assay: Antiinflammatory activity against carrageenan-induced paw edema in Sprague-Dawley rat assessed as inhibition of paw volume at 20 mg/kg, po measured 180 mins post challenge by plethysmometer; assay type: functional; conditions: 3 h
Rattus norvegicus [10] = assay: Antiinflammatory activity against carrageenan-induced paw edema in Sprague-Dawley rat assessed as inhibition of paw volume at 30 mg/kg, po measured 180 mins post challenge by plethysmometer; assay type: functional; conditions: 3 h
Rattus norvegicus [11] = assay: Antiulcerogenic activity in pylorus ligation-induced gastric ulcer Sprague-Dawley rat model assessed as pH of gastric juice at 3.6 mg/kg, po for 3 days (Rvb =2.60 +/-0.55 ); assay type: functional
Rattus norvegicus [12] = assay: Antiinflammatory activity against carrageenan-induced paw edema in Sprague-Dawley rat assessed as paw volume at 10 mg/kg, po measured 60 mins post challenge by plethysmometer (reference value: 0.90 +/- 0.03 ml); assay type: functional
Rattus norvegicus [13] = assay: Antiinflammatory activity against carrageenan-induced paw edema in Sprague-Dawley rat assessed as paw volume at 20 mg/kg, po measured 60 mins post challenge by plethysmometer (reference value: 0.90 +/- 0.03 ml); assay type: functional
Rattus norvegicus [14] = assay: Antiulcerogenic activity in pylorus ligation-induced gastric ulcer Sprague-Dawley rat model assessed as stomach peptic activity measuring tyrosine release for 4 hrs at 3.6 mg/kg, po for 3 days (Rvb =5.70 +/-2.40 ug/ml ); assay type: functional
How it was run: (§2)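 Pylorus-ligated rat model as above (3-day oral dosing, 3.6 or 7.2 mg/kg, 5 h ligation). Gastric juice sample (0.1 ml) was incubated with 2.9 ml acid hemoglobin substrate (2.5 g/100 ml, pH 2.2) for 30 min at 37 °C. Reaction was stopped with ice-cold 0.6 M TCA and centrifuged. Liberated amino acids were read by Lowry, expressed as µg tyrosine/ml.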

Rattus norvegicus [15] = assay: Antiinflammatory activity against carrageenan-induced paw edema in Sprague-Dawley rat assessed as paw volume at 30 mg/kg, po measured 60 mins post challenge by plethysmometer (reference value: 0.90 +/- 0.03 ml); assay type: functional
Rattus norvegicus [16] = assay: Antiinflammatory activity against carrageenan-induced paw edema in Sprague-Dawley rat assessed as paw volume at 20 mg/kg, po measured 120 mins post challenge by plethysmometer (reference value: 1.13 +/- 0.04 ml); assay type: functional
Rattus norvegicus [17] = assay: Antiulcerogenic activity in pylorus ligation-induced gastric ulcer Sprague-Dawley rat model assessed as stomach peptic activity measuring tyrosine release for 4 hrs at 7.2 mg/kg, po for 3 days (Rvb =5.70 +/-2.40 ug/ml ); assay type: functional; how it was run: as §2
Rattus norvegicus [18] = assay: Antiinflammatory activity against carrageenan-induced paw edema in Sprague-Dawley rat assessed as inhibition of paw volume at 10 mg/kg, po measured 180 mins post challenge by plethysmometer; assay type: functional; conditions: 3 h
Rattus norvegicus [19] = assay: Antiinflammatory activity against carrageenan-induced paw edema in Sprague-Dawley rat assessed as paw volume at 10 mg/kg, po measured 120 mins post challenge by plethysmometer (reference value: 1.13 +/- 0.04 ml); assay type: functional
Mus musculus [20] = assay: Antiulcerogenic activity in ethanol-induced gastric ulcer Swiss albino mouse model assessed as inhibition of ulceration at 3.6 mg/kg administered intragastrically for 3 days relative to control; assay type: functional; conditions: Stomach, po, 72 h, route intragastric; how it was run: as §1
Rattus norvegicus [21] = assay: Antiulcerogenic activity in pylorus ligation-induced gastric ulcer Sprague-Dawley rat model assessed as volume of gastric juice at 3.6 mg/kg, po for 3 days (Rvb =5.96 +/-0.80 ml ); assay type: functional
Rattus norvegicus [22] = assay: Antiinflammatory activity against carrageenan-induced paw edema in po dosed Sprague-Dawley rat assessed as inhibition of paw volume measured 180 mins post challenge by plethysmometer; assay type: functional, organism-based

Compound	Activity (Rattus norvegicus [1])	pH (Rattus norvegicus [2])	inhibition in vivo at 7.2 mg/kg (Mus musculus [3])	Activity (Rattus norvegicus [4])	Activity (Rattus norvegicus [5])	Activity (Mus musculus [6])	Activity (Rattus norvegicus [7])	Activity (Mus musculus [8])	inhibition in vivo at 20 mg/kg (Rattus norvegicus [9])	inhibition in vivo at 30 mg/kg (Rattus norvegicus [10])	pH (Rattus norvegicus [11])	Activity (Rattus norvegicus [12])	Activity (Rattus norvegicus [13])	Activity (Rattus norvegicus [14])	Activity (Rattus norvegicus [15])	Activity (Rattus norvegicus [16])	inhibition in vivo at 10 mg/kg (Rattus norvegicus [18])	Activity (Rattus norvegicus [19])	inhibition in vivo at 3.6 mg/kg (Mus musculus [20])	Activity (Rattus norvegicus [21])	other results
COc1ccnc(CNc2ccc3c(c2)nc(C)n3C[C@@H](O)[C@H]2O[C@H](O)[C@@H](O)[C@H]2O)c1C	6 µmol	4.31	66.6%	0.64 mL	6.78 µmol	53 mm	2.24 mL	42 mm	53%	58%	4.1	0.68 mL	0.68 mL	4.62 µg/mL	0.63 mL	0.68 mL	22%	0.88 mL	57.9%	2.31 mL	Activity (Rattus norvegicus [17]): 4.34 µg/mL
COc1ccnc(CNc2ccc3c(c2)nc(C)n3C[C@@H](O)[C@H]2O[C@H](O)[C@@H](O)[C@H]2O)c1OC	6.34 µmol	4.73	73%	0.38 mL	6.88 µmol	49 mm	2.39 mL	34 mm	62%	72%	4.53	0.53 mL	0.44 mL	4.79 µg/mL	0.41 mL	0.4 mL	41%	0.52 mL	61%	2.56 mL	Activity (Rattus norvegicus [17]): 4.54 µg/mL
COc1c(C)cnc(CNc2ccc3[nH]c(C)nc3c2)c1C	–	–	–	0.62 mL	–	–	–	–	49%	53%	–	0.7 mL	0.69 mL	–	0.64 mL	0.67 mL	10%	0.88 mL	–	–	–
COc1ccc2[nH]c([S+]([O-])Cc3ncc(C)c(OC)c3C)nc2c1 (configuration not stated) [OMEPRAZOLE]	–	–	–	–	7.1 µmol	40 mm	–	–	–	–	4.26	–	–	4.92 µg/mL	–	–	–	–	68.3%	2.64 mL	–
Cc1nc2cc(NCc3ccccn3)ccc2[nH]1	–	–	–	1.03 mL	–	–	–	–	32%	45%	–	0.97 mL	0.9 mL	–	0.87 mL	1.08 mL	10%	1.08 mL	–	–	–
COc1ccnc(CNc2ccc3[nH]c(C)nc3c2)c1C	–	–	–	0.65 mL	–	–	–	–	52%	55%	–	0.7 mL	0.69 mL	–	0.64 mL	0.69 mL	11%	0.9 mL	–	–	–
COc1c(C)cnc(CNc2ccc3c(c2)nc(C)n3C[C@@H](O)[C@H]2O[C@H](O)[C@@H](O)[C@H]2O)c1C	6.62 µmol	4.39	76.2%	0.43 mL	7.01 µmol	47 mm	2.38 mL	30 mm	50%	56%	4.14	0.61 mL	0.5 mL	4.8 µg/mL	0.49 mL	0.48 mL	36%	0.64 mL	62.6%	2.48 mL	Activity (Rattus norvegicus [17]): 4.56 µg/mL
Cc1nc2cc(NCc3ccccn3)ccc2n1C[C@@H](O)[C@H]1O[C@H](O)[C@@H](O)[C@H]1O	6.02 µmol	4.41	54%	0.64 mL	6.91 µmol	68 mm	2.3 mL	58 mm	47%	52%	4.04	0.69 mL	0.68 mL	4.72 µg/mL	0.63 mL	0.69 mL	8%	0.89 mL	46%	2.4 mL	Activity (Rattus norvegicus [17]): 4.44 µg/mL
O=C([O-])Cc1ccccc1Nc1c(Cl)cccc1Cl.[Na+] [DICLOFENAC SODIUM]	–	–	–	–	–	–	–	–	73%	–	–	–	0.38 mL	–	–	0.35 mL	–	–	–	–	–
COc1ccnc(CNc2ccc3[nH]c(C)nc3c2)c1OC	6.88 µmol	4.01	46.8%	0.65 mL	7.91 µmol	88 mm	2.6 mL	67 mm	57%	61%	3.64	0.7 mL	0.7 mL	5.02 µg/mL	0.65 mL	0.69 mL	15%	0.88 mL	30%	2.98 mL	Activity (Rattus norvegicus [17]): 4.74 µg/mL; inhibition (Rattus norvegicus [22]): Dose-dependent effect
